What all share (type): cell-based
For experiment [1], the target named is Excitatory amino acid transporter 1 (Homo sapiens, UniProt P43003). The experiment is described as follows: Inhibition of human EAAT1 expressed in HEK293 cells assessed as inhibition of 3[H]-D-Aspartate uptake after 6 mins by scintillation counting method. The method in brief: (§1)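 HEK293 cell lines expressing EAAT1, EAAT2 or EAAT3 were cultured and assayed for [³H]-D-aspartate uptake, following an earlier published protocol. Inhibition is reported as IC50 in μM, with pIC50 ± SEM.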

The target of experiment [2] is T1, Excitatory amino acid transporter 3 (Homo sapiens, UniProt P43005).
T1 sequence (P43005 whole entry): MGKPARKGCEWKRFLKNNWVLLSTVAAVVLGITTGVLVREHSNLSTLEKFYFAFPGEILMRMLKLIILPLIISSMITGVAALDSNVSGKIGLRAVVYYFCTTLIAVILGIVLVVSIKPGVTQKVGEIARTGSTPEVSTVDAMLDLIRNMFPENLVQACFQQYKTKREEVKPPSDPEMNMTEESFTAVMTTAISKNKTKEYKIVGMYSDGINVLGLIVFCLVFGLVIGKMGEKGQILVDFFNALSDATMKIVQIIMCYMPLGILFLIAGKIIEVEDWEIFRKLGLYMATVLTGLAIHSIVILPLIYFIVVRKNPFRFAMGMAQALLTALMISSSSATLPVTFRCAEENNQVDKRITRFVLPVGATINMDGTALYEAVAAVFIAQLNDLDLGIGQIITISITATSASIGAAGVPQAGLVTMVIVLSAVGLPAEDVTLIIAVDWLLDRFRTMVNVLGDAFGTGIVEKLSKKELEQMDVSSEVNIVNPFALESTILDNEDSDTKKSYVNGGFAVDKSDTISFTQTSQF
The experiment in a line: Inhibition of human EAAT3 expressed in HEK293 cells assessed as inhibition of 3[H]-D-Aspartate uptake after 6 mins by scintillation counting method. The procedure, abridged: as §1

In experiment [3] the target is Excitatory amino acid transporter 2 (Homo sapiens, UniProt P43004). The experiment is described as follows: Inhibition of human EAAT2 expressed in HEK293 cells assessed as inhibition of 3[H]-D-Aspartate uptake after 6 mins by scintillation counting method. The procedure, abridged:
as §1

Sequence of Excitatory amino acid transporter 2 (P43004 whole entry): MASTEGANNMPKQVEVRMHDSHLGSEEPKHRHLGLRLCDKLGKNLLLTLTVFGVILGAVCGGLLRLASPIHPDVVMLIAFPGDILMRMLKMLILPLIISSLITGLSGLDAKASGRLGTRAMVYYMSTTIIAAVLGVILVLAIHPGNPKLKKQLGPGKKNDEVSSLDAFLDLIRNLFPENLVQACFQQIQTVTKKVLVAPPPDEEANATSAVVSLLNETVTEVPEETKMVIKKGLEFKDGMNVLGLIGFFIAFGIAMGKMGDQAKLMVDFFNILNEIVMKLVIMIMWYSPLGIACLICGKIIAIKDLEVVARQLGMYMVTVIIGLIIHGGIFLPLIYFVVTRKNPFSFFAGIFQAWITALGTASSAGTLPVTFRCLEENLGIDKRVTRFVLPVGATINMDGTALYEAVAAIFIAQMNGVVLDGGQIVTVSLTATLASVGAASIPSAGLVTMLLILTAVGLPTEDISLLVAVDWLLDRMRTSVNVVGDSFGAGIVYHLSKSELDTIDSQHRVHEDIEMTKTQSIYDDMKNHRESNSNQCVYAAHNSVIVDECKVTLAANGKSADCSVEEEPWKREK
Sequence of Excitatory amino acid transporter 1 (P43003 whole entry): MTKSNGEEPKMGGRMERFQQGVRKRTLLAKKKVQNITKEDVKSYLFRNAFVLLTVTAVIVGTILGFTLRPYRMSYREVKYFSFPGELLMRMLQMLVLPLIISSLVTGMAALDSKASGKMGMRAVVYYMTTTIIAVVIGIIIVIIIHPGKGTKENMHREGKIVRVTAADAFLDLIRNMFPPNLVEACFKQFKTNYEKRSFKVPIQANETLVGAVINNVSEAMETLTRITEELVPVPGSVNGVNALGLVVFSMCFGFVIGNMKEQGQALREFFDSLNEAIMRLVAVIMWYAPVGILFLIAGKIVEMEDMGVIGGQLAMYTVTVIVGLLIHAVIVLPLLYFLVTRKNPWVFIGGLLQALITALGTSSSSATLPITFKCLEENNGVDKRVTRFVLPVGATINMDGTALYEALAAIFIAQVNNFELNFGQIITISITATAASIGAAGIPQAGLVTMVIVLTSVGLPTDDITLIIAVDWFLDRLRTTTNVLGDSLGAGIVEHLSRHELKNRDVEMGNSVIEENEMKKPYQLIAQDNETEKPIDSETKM

Regarding `N#CC1=C(N)OC2=C(C(=O)CC(c3ccccc3)C2)C1c1ccccc1` (stereo unspecified), in experiment [1] (read-out: IC50), the IC50 was 3.9 µM.

As for `CC1C(C#N)=C(N)OC2=C1C(=O)CC(c1cccc3ccccc13)C2` (stereo unspecified), the IC50 in experiment [1] (read-out: IC50) was 0.42 µM.

As for `CC1(C)C(C#N)=C(N)OC2=C1C(=O)CC(c1ccccc1)C2` (stereo unspecified), the IC50 in experiment [1] (read-out: IC50) was over 300 µM.

Regarding `N#CC1=C(N)OC2=C(C(=O)NC(c3ccccc3)C2)C1c1ccccc1` (stereo unspecified), in experiment [1] (read-out: IC50), the IC50 is over 300 µM.

For `N#CC1=C(N)OC2=C(C(=O)OC(c3ccccc3)C2)C1c1ccccc1` (stereo unspecified), in experiment [1] (read-out: IC50), the IC50 was over 300 µM.

For the molecule `N#CC1=C(N)OC2=C(C(=O)CN(c3ccccc3)C2)C1c1ccccc1` (stereo unspecified), the IC50 in experiment [2], in experiment [1] (read-out: pIC50 (converted)) and in experiment [3] was over 100 µM throughout.

As for `N#CC1=C(N)OC2=C(C(=O)CN(Cc3ccccc3)C2)C1c1ccccc1` (stereo unspecified), the figures for the IC50 in experiment [2], in experiment [1] (read-out: pIC50 (converted)) and in experiment [3] were over 300 µM, 16.2 µM and over 300 µM, respectively.

In the case of `N#CC1=C(N)OC2=C(C(=O)CN(C(=O)c3ccccc3)C2)C1c1ccccc1` (stereo unspecified), the IC50 in experiment [2], in experiment [1] (read-out: pIC50 (converted)) and in experiment [3] was over 100 µM in each case.

For the molecule `C[C@@H](c1ccccc1)N1CC(=O)C2=C(C1)OC(N)=C(C#N)[C@H]2c1ccccc1`, the figures for the IC50 in experiment [2], in experiment [1] (read-out: pIC50 (converted)) and in experiment [3] were over 300 µM, 5.25 µM and over 300 µM, respectively.

Consider `C[C@@H](c1ccccc1)N1CC(=O)C2=C(C1)OC(N)=C(C#N)[C@@H]2c1ccccc1`, for which the IC50 was over 300 µM in experiment [2], over 316 µM in experiment [1] (read-out: pIC50 (converted)) and over 300 µM in experiment [3].

Turning to `C[C@H](c1ccccc1)N1CC(=O)C2=C(C1)OC(N)=C(C#N)[C@@H]2c1ccccc1`, the results for the IC50 in experiment [2], in experiment [1] (read-out: pIC50 (converted)) and in experiment [3] were over 300 µM, over 316 µM and over 300 µM, respectively.

With `C[C@H](c1ccccc1)N1CC(=O)C2=C(C1)OC(N)=C(C#N)[C@H]2c1ccccc1`, the IC50 in experiment [2] was over 300 µM; in experiment [1] (read-out: pIC50 (converted)) it was 3.72 µM; in experiment [3], over 300 µM.

(Values after ChEMBL document CHEMBL2062411, “Structure-activity relationship study of selective excitatory amino acid transporter subtype 1 (EAAT1) inhibitor 2-amino-4-(4-methoxyphenyl)-7-(naphthalen-1-yl)-5-oxo-5,6,7,8-tetrahydro-4H-chromene-3-carbonitrile (UCPH-101) and absolute configurational assignment using infrared and vibrational …” (J Med Chem, 2012).)
